From ChEMBL document CHEMBL1126036, “Quinolone antibacterial agents. Synthesis and structure-activity relationships of a series of amino acid prodrugs of racemic and chiral 7-(3-amino-1-pyrrolidinyl)quinolones. Highly soluble quinolone prodrugs with in vivo pseudomonas activity” (J Med Chem, 1992)
≈ marks a conversion by molar mass, not a printed value.

Assays:
[1] = tested on: Providencia rettgeri; assay: In vitro antibacterial activity against gram negative Providencia rettgeri M-1771.; format: functional
[2] = tested on: Streptococcus pneumoniae; assay: In vivo potency against acute systemic infection in mouse caused by Streptococcus pneumoniae SV-1 on oral administration by gavage.; format: functional; conditions: read-out: PD50
How it was run: (§1)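 Acute systemic mouse infection. A single oral dose was given by gavage at the time of challenge. Potency is reported as the median protective dose (PD50, mg/kg), determined by earlier published methods.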

[3] = tested on: Pseudomonas aeruginosa; assay: In vitro antibacterial activity against gram negative Pseudomonas aeruginosa UI-18.; format: functional
[4] = tested on: Enterobacter cloacae; assay: In vitro antibacterial activity against gram negative Enterobacter cloacae MA 2646.; format: functional
[5] = tested on: Mus musculus; assay: In vivo potency against acute systemic infection in mouse caused by Streptococcus pyogenes C-203 on subcutaneous injection; format: functional; conditions: sc, read-out: PD50
How it was run: (§2)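 Acute systemic mouse infection. A single subcutaneous dose was injected at the time of challenge. Potency is reported as the median protective dose (PD50, mg/kg), determined by earlier published methods.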

[6] = tested on: Mus musculus; assay: In vivo potency against acute systemic infection in mouse caused by Pseudomonas aeruginosa. UI-18. on subcutaneous injection.; format: functional; conditions: sc, read-out: PD50; how it was run: as §2
[7] = tested on: Streptococcus pneumoniae; assay: In vitro antibacterial activity against gram positive Streptococcus pneumoniae SV-1.; format: functional
[8] = molecular target: DNA gyrase (Escherichia coli) (UniProt P0AES6+P0AES4); assay: In vitro concentration inhibiting DNA gyrase induced cleavage in Escherichia coli H560.; format: functional
How it was run: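 DNA gyrase test run as described in earlier work. The value is the drug concentration (µg/mL) needed to cause DNA cleavage.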

[9] = tested on: Streptococcus pneumoniae; assay: In vivo potency against acute systemic infection in mouse caused by Streptococcus pneumoniae SV-1 on subcutaneous injection.; format: functional; conditions: sc, read-out: PD50; how it was run: as §2
[10] = tested on: Mus musculus; assay: In vivo potency against acute systemic infection in mouse caused by Pseudomonas aeruginosa UI-18 on oral administration by gavage.; format: functional; conditions: read-out: PD50; how it was run: as §1
[11] = tested on: Enterococcus faecalis; assay: In vitro antibacterial activity against gram positive Enterococcus faecalis MGH-2.; format: functional
[12] = tested on: Klebsiella pneumoniae; assay: In vitro antibacterial activity against gram negative Klebsiella pneumoniae. MGH-2; format: functional
[13] = Solubility (in 0.1 N HCl); format: physicochemical; conditions: read-out: S
How it was run: (§3)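 Solubility was measured either from HPLC peak areas at equilibrium or by a conventional weight-per-volume method. All solutions were held for 24 h before measurement.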

[14] = tested on: Escherichia coli; assay: In vitro antibacterial activity against gram negative Escherichia coli Vogel.; format: functional
[15] = tested on: Staphylococcus aureus; assay: In vitro antibacterial activity against gram positive Staphylococcus aureus UC76.; format: functional
[16] = tested on: Staphylococcus aureus; assay: In vitro antibacterial activity against gram positive Staphylococcus aureus H-228.; format: functional
[17] = tested on: Escherichia coli; assay: In vivo potency against acute systemic infection in mouse caused by Escherichia coli Vogel on oral administration by gavage.; format: functional; conditions: read-out: PD50; how it was run: as §1
[18] = tested on: Escherichia coli; assay: In vivo potency against acute systemic infection in mouse caused by Escherichia coli vogel on subcutaneous injection.; format: functional; conditions: sc, read-out: PD50; how it was run: as §2
[19] = Solubility (at pH 4); format: physicochemical; conditions: buffer, read-out: S; how it was run: as §3
[20] = Aqueous solubility; format: physicochemical; conditions: read-out: S; how it was run: as §3
[21] = tested on: Mus musculus; assay: In vivo potency against acute systemic infection in mouse caused by Streptococcus pyogenes C-203 on oral administration by gavage; format: functional; conditions: read-out: PD50; how it was run: as §1
[22] = tested on: Streptococcus pyogenes; assay: In vitro antibacterial activity against gram positive Streptococcus pyogenes C-203.; format: functional
[23] = tested on: DNA gyrase (Escherichia coli); assay: In vitro concentration inhibiting DNA gyrase induced cleavage in Escherichia coli H560
[24] = Solubility (at pH 7.4); format: physicochemical; conditions: buffer; how it was run: as §3
[25] = tested on: Klebsiella pneumoniae; assay: In vitro antibacterial activity against gram negative Klebsiella pneumoniae MGH-2.; format: functional
[26] = tested on: Mus musculus; assay: In vivo potency against acute systemic infection in mouse caused by Streptococcus pneumoniae SV-1 on oral administration by gavage; format: functional; conditions: read-out: PD50; how it was run: as §1
[27] = tested on: Pseudomonas aeruginosa; assay: In vitro antibacterial activity against gram negative Pseudomonas aeruginosa. UI-18; format: functional
[28] = tested on: Mus musculus; assay: In vivo potency against acute systemic infection in mouse caused by Escherichia coli vogel on oral administration by gavage; format: functional; conditions: read-out: PD50; how it was run: as §1
[29] = tested on: Escherichia coli; assay: In vitro antibacterial activity against gram negative Escherichia coli vogel; format: functional
[30] = tested on: Mus musculus; assay: In vivo potency against acute systemic infection in mouse caused by Escherichia coli vogel on subcutaneous injection; format: functional; conditions: sc, read-out: PD50; how it was run: as §2
[31] = tested on: Mus musculus; assay: In vivo potency against acute systemic infection in mouse caused by Streptococcus pneumoniae SV-1 on subcutaneous injection; format: functional; conditions: sc, read-out: PD50; how it was run: as §2
[32] = tested on: Mus musculus; assay: In vivo potency against acute systemic infection in mouse caused by Escherichia coli Vogel on oral administration by gavage; format: functional; conditions: read-out: PD50; how it was run: as §1
[33] = tested on: Mus musculus; assay: In vivo potency against acute systemic infection in mouse caused by Escherichia coli Vogel on subcutaneous injection; format: functional; conditions: sc, read-out: PD50; how it was run: as §2
[34] = tested on: Enterobacter cloacae; assay: In vitro antibacterial activity against gram negative Enterobacter cloacae MA 2646; format: functional

Compound	MIC [1]	ED50 [2]	MIC [3]	MIC [4]	ED50 [5]	ED50 [6]	MIC [7]	ED50 [9]	MIC [11]	MIC [12]	solubility [13]	MIC [14]	MIC [15]	MIC [16]	ED50 [17]	ED50 [18]	solubility [19]	solubility ([20]; water (aqueous))	ED50 [21]	MIC [22]	also measured
C[C@H](N)C(=O)N[C@H]1CCN(c2nc3c(cc2F)c(=O)c(C(=O)O)cn3C2CC2)C1.Cl.O	3.1 mg/L	25 mg/kg	3.1 mg/L	0.8 mg/L	10 mg/kg	2 mg/kg	0.8 mg/L	12 mg/kg	1.6 mg/L	1.6 mg/L	> 350 mg/mL	0.8 mg/L	0.8 mg/L	3.1 mg/L	1.3 mg/kg	0.4 mg/kg	> 350 mg/mL	> 350 mg/mL	22 mg/kg	0.8 mg/L	Cleavage [8]: 5 µg/mL; ED50 [10]: 3 mg/kg; solubility ([20]; pH 7.4 phosphate buffer): 0.02 mg/mL
NC1CCN(c2nc3c(cc2F)c(=O)c(C(=O)O)cn3C2CC2)C1 (configuration not stated)	0.05 mg/L (≈ 0.15 µM)	58 mg/kg	0.05 mg/L (≈ 0.15 µM)	0.025 mg/L (≈ 0.0752 µM)	14 mg/kg	3 mg/kg	0.2 mg/L (≈ 0.602 µM)	33 mg/kg	0.2 mg/L (≈ 0.602 µM)	0.025 mg/L (≈ 0.0752 µM)		0.013 mg/L (≈ 0.0391 µM)	0.013 mg/L (≈ 0.0391 µM)	0.2 mg/L (≈ 0.602 µM)	2 mg/kg	0.6 mg/kg			32 mg/kg	0.2 mg/L (≈ 0.602 µM)	Cleavage [23]: 1 µg/mL; ED50 [10]: 7 mg/kg
Cl.N[C@@H](Cc1ccccc1)C(=O)NC1CCN(c2nc3c(cc2F)c(=O)c(C(=O)O)cn3C2CC2)C1.O (some centres not stated)	6.3 mg/L		6.3 mg/L	0.4 mg/L			0.8 mg/L	37 mg/kg	0.8 mg/L		80 mg/mL	0.8 mg/L	0.4 mg/L	3.1 mg/L	2 mg/kg	0.4 mg/kg	> 100 mg/mL	> 200 mg/mL		1.6 mg/L	solubility ([24]; read-out: S): 0.06 mg/mL; MIC [25]: 3.1 mg/L; ED50 [26]: 65 mg/kg
CC(C)[C@H](N)C(=O)NC1CCN(c2nc3c(cc2F)c(=O)c(C(=O)O)cn3C2CC2)C1.Cl.O (some centres not stated)	1.6 mg/L			0.4 mg/L	27 mg/kg		1.6 mg/L		1.6 mg/L	1.6 mg/L	> 200 mg/mL		0.4 mg/L	1.6 mg/L			> 200 mg/mL	> 200 mg/mL	76 mg/kg	1.6 mg/L	solubility ([24]; read-out: S): 0.08 mg/mL; MIC [27]: 3.1 mg/L; ED50 [28]: 3 mg/kg; MIC [29]: 0.4 mg/L; ED50 [30]: 0.6 mg/kg
C[C@@H]1CN(c2c(F)c(N)c3c(=O)c(C(=O)O)cn(C4CC4)c3c2F)C[C@H](C)N1 [SPARFLOXACIN]	0.2 mg/L (≈ 0.51 µM)		0.8 mg/L (≈ 2.04 µM)	0.025 mg/L (≈ 0.0637 µM)	17 mg/kg	7 mg/kg	0.05 mg/L (≈ 0.127 µM)		0.1 mg/L (≈ 0.255 µM)		0.4 mg/mL (≈ 1020 µM)	0.025 mg/L (≈ 0.0637 µM)	0.025 mg/L (≈ 0.0637 µM)	0.05 mg/L (≈ 0.127 µM)	1 mg/kg	0.2 mg/kg	0.03 mg/mL (≈ 76.5 µM)	0.09 mg/mL (≈ 229 µM)	17 mg/kg	0.1 mg/L (≈ 0.255 µM)	solubility ([24]; read-out: S): 0.01 mg/mL (≈ 25.5 µM); Cleavage [8]: 2.5 µg/mL; ED50 [10]: 14 mg/kg; MIC [25]: 0.05 mg/L (≈ 0.127 µM); ED50 [31]: 13 mg/kg; ED50 [26]: 14 mg/kg
Cl.NCCCC[C@H](N)C(=O)NC1CCN(c2nc3c(cc2F)c(=O)c(C(=O)O)cn3C2CC2)C1.O (some centres not stated)	25 mg/L			12.5 mg/L			> 25 mg/L		> 25 mg/L	25 mg/L	> 200 mg/mL	12.5 mg/L	6.3 mg/L	25 mg/L			> 600 mg/mL	> 300 mg/mL		> 25 mg/L	solubility [24]: 0.07 mg/mL; MIC [27]: > 25 mg/L; ED50 [31]: 70 mg/kg; ED50 [26]: 71 mg/kg
Cl.N[C@H]1CCN(c2c(F)cc3c(=O)c(C(=O)O)cn(C4CC4)c3c2F)C1.O	0.006 mg/L		0.025 mg/L	0.013 mg/L			0.013 mg/L	7 mg/kg	0.025 mg/L	0.003 mg/L		0.006 mg/L	0.003 mg/L	0.013 mg/L				17 mg/mL		0.013 mg/L	ED50 [32]: 1 mg/kg; Cleavage [23]: 0.1 µg/mL; ED50 [33]: 0.2 mg/kg; ED50 [26]: 15 mg/kg
C[C@H](N)C(=O)NC1CCN(c2nc3c(cc2F)c(=O)c(C(=O)O)cn3C2CC2)C1.Cl.O (some centres not stated)	1.6 mg/L	28 mg/kg	3.1 mg/L	0.2 mg/L	7 mg/kg	5 mg/kg	0.8 mg/L	10 mg/kg	1.6 mg/L	0.8 mg/L	> 350 mg/mL	0.4 mg/L	0.8 mg/L	3.1 mg/L	1 mg/kg	0.6 mg/kg	> 350 mg/mL	> 300 mg/mL	15 mg/kg	0.4 mg/L	Cleavage [8]: 0.75 µg/mL; ED50 [10]: 7 mg/kg; solubility ([20]; pH 7.4 phosphate buffer): 0.08 mg/mL
Cl.Nc1c(F)c(N2CC[C@@H](N)C2)c(F)c2c1c(=O)c(C(=O)O)cn2C1CC1.O	0.05 mg/L	15 mg/kg	0.02 mg/L		7.5 mg/kg		0.003 mg/L	3.5 mg/kg	0.05 mg/L		0.2 mg/mL	0.013 mg/L	0.006 mg/L	0.025 mg/L	1.7 mg/kg	0.3 mg/kg	2.6 mg/mL	2.8 mg/mL	12 mg/kg	0.025 mg/L	solubility ([24]; read-out: S): 0.04 mg/mL; Cleavage [8]: 0.1 µg/mL; MIC [25]: 0.025 mg/L; MIC [34]: 0.013 mg/L
